The list is not random: actives were taken first. Their share in the collection is about 0.95%.
PvdQ inh: P. aeruginosa PvdQ acylase inhibition; 340,000 compounds, 0.063% hits; inhibition, % at 10 µM; purified PvdQ acylase, fluorescence plate reader; in the data active means inhibition above about 30%, passing the limit was not always enough;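 further: 0% = vehicle neutral wells and 100% = reference inhibitor wells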
CAL PDZ FP-1: blocks peptide binding to human CAL PDZ domain | Q9HD26 | purified CAL PDZ, TMR-peptide fluorescence polarization, 1 h | inhibition, % at 20 µM | 330,000 compounds, 0.02% hits | AID 504414;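 active means highest replicate inhibition of at least 40%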;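 further: plate controls were DMSO neutral control wells for no effect and unlabeled competitor peptide control wells for full effect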
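Control set: unlabelled peptide and DMSO controls / Material: purified CerCALP PDZ construct / Timing: 1 h incubation at room temperature before polarization reading / Doses: 20 µM, one dose / Detection: fluorescence polarization (mP)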
CAL PDZ FP-2: inhibitors of human CAL PDZ peptide binding; inhibition, % at 24.9 µM; AID 602252; purified CAL PDZ, TMR-peptide fluorescence polarization, 1 h; 300,000 compounds, 0.92% hits;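 active means mean inhibition of at least 30% with at least half of replicates also reaching 30%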;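 further: 0% = DMSO neutral control and 100% = excess unlabeled competitor peptide PRC23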
miR122 inh: miR-122 inhibition in Huh7 cells | Huh7 miR-122 Renilla luciferase sensor, 48 h; neutral wells = 0, positive control = 100 | activation (reporter increase), % at 12.5 µM | 340,000 compounds, 0.3% hits | AID 602342;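 active means mean replicate activation score at least 90 and every replicate individually at or above 90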;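 further: higher luciferase means less miR-122 activity so hits act as miR-122 inhibitors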
* hit, by the source's call; / = no result given; [ ] = another dose, or the depositor's remark.

SMILES	PvdQ inh	CAL PDZ FP-1	CAL PDZ FP-2	miR122 inh
Cc1ccc2c(C)c3ccc4ccccc4c3c[n+]2c1	-10	-2	38*	9
COc1ccc(NC(=O)N2CCC3(CC2)OCCO3)cc1	-11	-1	-3	/
COc1cc(/C=C2\C(=O)NC(=O)N(c3ccccc3)C2=O)c([N+](=O)[O-])cc1OC	-12	46*	0	/
O=[N+]([O-])c1ccc2c(c1)C(c1ccccc1)=NCCN2	-9	0	33*	/
CC(C)CC#Cc1ccc([C@@H]2[C@@H](CO)N3CCCCN(C(=O)Cc4ccccn4)C[C@@H]23)cc1	/	/	/	-2[16.7 µM]
C=CCn1c(O)c(C(C)=Nc2ccc(C(=O)O)cc2)c(=O)[nH]c1=O	-11	0	82*	-2
CCCCOC(=O)c1ccccc1C(=O)OCCCC	-7	0	42*	-6
C[C@]12CC[C@H](O)C[C@H]1CC[C@@H]1[C@@H]2C[C@@H](O)[C@]2(C)[C@@H](C3=CC(=O)OC3)CC[C@]12O	6	0	1	21
CCC1CN1P(=O)(c1ccccc1)N1CC1CC (configuration not stated)	-6	0	113*	1
CCOP(=O)(OCC)C(O)c1ccc(Br)cc1 (configuration not stated)	-2	0	-4	/
C[C@]12CC[C@H](O)C[C@H]1CC[C@@H]1[C@@H]2CC[C@]2(C)[C@@H](C3=CC(=O)OC3)CC[C@]12O	-8	-1	-3	123*
CC(=O)N1CCN(CC(=O)Nc2ccc(C#N)c(Cl)c2)CC1	-11	0	1	/
COc1cc2c(c(OC)c1OC)-c1ccc(O)c(=O)cc1C(NC(C)=O)CC2 (configuration not stated)	9	-2	-3	97*
CC12CCC(O)CC1CCC1C2CCC2(C)C(C3=CC(=O)OC3)CCC12O (configuration not stated)	-18	-2	1	88
CCC(=NCc1ccc(F)cc1)c1c(O)n(C)c(=O)n(C)c1=O	-10	-2	-5	-20
CCC1CN1P(=S)(N1CC1CC)N1CC1CC (configuration not stated)	6	1	2	5
O=C1NCN(c2ccccc2)C12CCN(C(c1cc3ccccc3o1)c1nnnn1Cc1ccccc1)CC2 (configuration not stated)	/	/	/	3
CC(C)C(=O)Nc1nnc(CCN(CCc2nnc(NC(=O)C(C)C)s2)[N+](=O)[O-])s1	3	0	/	-6
Cc1ccc(OP(=O)(Nc2cccc(C)c2)Oc2ccc(C)cc2)cc1	-5	0	-4	187*
O=c1cc(C2CCNCC2)[nH][nH]1	-4	-1	/	156*
C=CC1CN2CCC1CC2C(OC(C)=O)c1ccnc2ccc(OC)cc12 (configuration not stated)	-10	-1	58*	/
Cc1ccc(N2C(=O)CC(=O)NC2=O)cc1	-4	0	-4	-51
COc1cccc(C(=O)C2CN(C)CC2c2ccc(Cl)cc2)c1 (configuration not stated)	-12	-3	-3	/
C#C[C@]1(O)CC[C@H]2[C@@H]3[C@H](O)C[C@H]4C[C@@H](O)CC[C@]4(C)[C@H]3CC[C@@]21C	/	/	/	-1
CN(C)C(=O)On1c(-c2ccccc2)nc2ccc(Cl)cc21	3	-1	1	1
SMILES	PvdQ inh	CAL PDZ FP-1	CAL PDZ FP-2	miR122 inh
Cc1ccc(-n2c(O)c(C=NC3CCCCC3N)c(=O)[nH]c2=O)cc1C (configuration not stated)	-10	-2	-2	-5
COc1ccc(C(CNC(=O)Cc2ccc(Cl)c(Cl)c2)N2CCCCC2)cc1 (configuration not stated)	-9	0	61*	11
O=[N+]([O-])c1ccc(N2CCNCC2)c(Cl)c1	7	-3	-6	/
Cc1cc(OC(C)C(=O)NCc2ccncc2)c2c3c(c(=O)oc2c1)CCC3 (configuration not stated)	-7	-1	31*	-5
CC(=O)OC1CC(OC2C(O)CC(OC3C(O)CC(OC4CCC5(C)C(CCC6C5CC(O)C5(C)C(C7=CC(=O)OC7)CCC65O)C4)OC3C)OC2C)OC(C)C1OC1OC(CO)C(O)C(O)C1O (configuration not stated)	-3	0	0	126*
O=C1NC(=O)C(CCc2ccncc2)(Cc2cccc(Cl)c2Cl)C(=O)N1c1ccc(Br)cc1 (configuration not stated)	-9	-2	-2	491*
CCOC(=O)c1ccccc1N	-5	0	7	-3
CCC(C)N1C(=O)/C(=C\c2cc3c4c(c2)CCCN4CCC3)C(=O)NC1=S (configuration not stated)	-5	0	65*	-11
COc1ccc(OC)c(NP(=O)(Oc2ccc(Cl)cc2)Oc2ccc(Cl)cc2)c1	-1	0	1	1
CC(Cc1ccccc1)NC(=O)Cc1ccc([N+](=O)[O-])cc1 (configuration not stated)	-11	1	30*	/
CN1CC(C(=O)c2cccc(C(F)(F)F)c2)C(c2ccc(Cl)cc2)C1 (configuration not stated)	-2	1	59*	0
COc1ccc(N2C(=O)CC(=O)NC2=O)cc1	-5	0	-4	236*
COC(=O)C1C2c3ccccc3C(c3ccccc32)C1C(=O)OC (configuration not stated)	-7	-3	-7	-4
COc1ccc(C(CNC(=O)Cc2ccc(Cl)c(Cl)c2)N(C)C)cc1 (configuration not stated)	-16	-3	2	/
CCOP(=O)(OCC)C(O)c1ccc(N(C)C)cc1 (configuration not stated)	-11	-1	30*	/
CN=C1CN(O)C(c2ccccc2)c2cc(Cl)ccc2N1 (configuration not stated)	5	-2	/	111*
COc1ccc(NP(=O)(Oc2ccc(Cl)cc2)Oc2ccc(Cl)cc2)cc1OC	-8	1	-3	136*
CCn1c(O)c(C=NCc2cccs2)c(=O)[nH]c1=O	-5	0	51*	0
COc1ccc(CC(=O)N(CCN(C)C)CC2CCCN(Cc3ccccc3F)C2)cc1 (configuration not stated)	-12	0	/	-8
COc1ccc(Nc2ncc(C(=O)N3CCC4(CC3)OCCO4)c3ccccc23)cc1	-14	0	80*	8
CCN(CC)S(=O)(=O)c1ccc(C)c(NCC(=O)Nc2ccc(C#N)c(Cl)c2)c1	-2	-2	0	119*
O=C(NCCCN1CC1)Nc1cccc2ccccc12	7	-1	-3	/
Cc1ccc(-n2c(O)c(C=NC3CCCC3)c(=O)[nH]c2=O)c(C)c1	-16	0	49*	1
O=c1cccc2n1CC1CC2CN(C(c2cccc(F)c2)c2sc3ncnn3c2O)C1 (configuration not stated)	-33	-1	/	5
COC(=O)C1=C(c2ccc(OC)c(OC)c2)C[C@@H]2CC[C@H]1N2C(=O)NC1Cc2ccccc2C1	-9	0	0	0
C[N+]12CCC(CC1)C(=C(c1ccccc1)c1ccccc1)C2	-5	-2	2	/

Compound activity as filed in PubChem BioAssay.
